Compound activity deposited in PubChem BioAssay by several laboratories.
SF1 activator = SF-1 (human) activation | CHO-K1 Gal4-SF-1 LBD luciferase reporter; % increase over DMSO SF-1-specific signal | activation, % at 10 µM | 1.9% of 65,000 active | AID 522;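 active means activation above the mean activation of all tested compounds plus 3 SD, cut at about 50% in these data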
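Material: CHO-K1 cells with Gal4–hSF-1 LBD chimera plus Gal4-driven luciferase / Input: 4,000 CHO-K1 cells per well / Incubation: compound exposure 20 h at 37 °C / Signal: luminescence read 15 min after SteadyLite luciferase reagent, after room-temperature equilibration / Read-out: percent activation versus DMSO / Benchmarks: DMSO negative control and −SF1 background wells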
D1 allo mod = allosterically modulates the human D1 dopamine receptor. HEK293 D1, CRE-luciferase, dopamine EC30 potentiation; actives deviate in either direction. 5.9% of 58,000 active. B-score at 10 µM;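 active means luminescence count or its row- and column-corrected plate score outside the 99.7% band of the plate's sample wells, on either side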
M1 agonist = M1 muscarinic receptor agonism | CHO-M1 cells, Fluo-4 calcium fluorescence, agonist mode; stronger effect = higher value | B-score at 10 µM | 3% of 64,000 active;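 active means fluorescence rise, raw or as B-score row- and column-corrected plate score, outside the 99.7% band of its plate's samples, either direction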
M1 antagonist = blocks the rat M1 muscarinic receptor response to acetylcholine | CHO-M1 cells, Fluo-4 calcium, ACh EC80 antagonist mode; stronger effect = lower value | B-score at 10 µM | 3.4% of 64,000 active | AID 628;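 active means calcium fluorescence response, raw or row-and-column corrected B-score, differing from the plate sample mean either way at a set confidence level, mostly lower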
RORa activator = activates the human nuclear receptor RORA | P35398 | CHO-K1 Gal4-RORA LBD luciferase reporter, luminescence; percent increase over mock-subtracted basal signal | activation, % at 10 µM | 1.5% of 65,000 active;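 active means activation above the mean of all tested compounds plus 3 SD, cut at about 49% in these data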
Target sequence (P35398 whole entry, looked up, the tested form may be a part): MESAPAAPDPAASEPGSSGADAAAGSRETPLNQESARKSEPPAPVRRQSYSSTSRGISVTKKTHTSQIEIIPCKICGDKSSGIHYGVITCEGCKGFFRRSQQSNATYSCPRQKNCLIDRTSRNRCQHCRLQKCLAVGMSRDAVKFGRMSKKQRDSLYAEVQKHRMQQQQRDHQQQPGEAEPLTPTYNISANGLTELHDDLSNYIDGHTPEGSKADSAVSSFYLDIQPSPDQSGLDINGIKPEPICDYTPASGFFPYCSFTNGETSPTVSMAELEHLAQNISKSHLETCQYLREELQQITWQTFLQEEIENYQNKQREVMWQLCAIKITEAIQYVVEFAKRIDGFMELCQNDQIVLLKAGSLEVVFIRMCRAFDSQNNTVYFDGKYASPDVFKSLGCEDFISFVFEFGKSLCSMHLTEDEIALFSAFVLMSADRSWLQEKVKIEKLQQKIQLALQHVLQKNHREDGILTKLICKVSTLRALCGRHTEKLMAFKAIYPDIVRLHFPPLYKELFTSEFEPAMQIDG
Htt clearance = mutant huntingtin protein clearance; 0.42% of 47,000 active; inhibition, % at 1.5 µM; AID 853; HeLa Exon1htt(103Q)mCFP, aggregate imaging; zero = plate's median compound well;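 active means inhibition of aggregate fluorescence above about 70%, also judged a hit by eye on the cell image, limit read from the data, passing the limit was not always enough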;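 further: cells exposed to compound for three days before fixation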
D1 mod confirm = D1 receptor (human) allosteric modulation, confirmed; AID 642; shares compounds with D1 allo mod; 88% of 2,200 active; HEK293 D1 CRE-luciferase, dopamine EC30 potentiation; stronger effect = higher value; luminescence at 10 µM;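 active means luminescence in either of two replicates above the same-plate mean plus 3 SD of the low-dose dopamine control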
D1 no dopamine = activates D1 CRE-luciferase signal without dopamine present | shares compounds with D1 allo mod | HEK293 D1 CRE-luciferase, luminescence, no dopamine; stronger effect = higher value | luminescence at 10 µM | 0.8% of 1,900 active | AID 646; in the data active means luminescence above about 3900
Isoprot counter = alters isoproterenol CRE-luciferase response in HEK293 cells. shares compounds with D1 allo mod. HEK293 D1 CRE-luciferase, isoproterenol EC30 counter-screen. calls only at 10 µM. 63% of 2,200 active;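 active means luminescence in either replicate above plate mean of wells with a partly effective reference agonist dose plus 3 SD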;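 further: isoproterenol raises cAMP through native beta-adrenoceptor Gs so signal bypasses D1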
Each line names hits and unclear results; the compound was inactive in the other large screens (follow-up assays come after a bar, where shown). Sampled rows, rich in hits. Any-hit rate of the full collection: about 11%.

COC(=O)C1=C(C)Nc2ccc(C)cc2S1	D1 allo mod 8.7 (no result: Htt clearance) | D1 mod confirm 11576 | D1 no dopamine inactive | Isoprot counter active
Cc1cc(C)n(CC(=O)n2c3c(c4ccccc42)CCCC3)n1	D1 allo mod 5.7 (no result: Htt clearance) | D1 mod confirm 11600 | D1 no dopamine inactive | Isoprot counter inactive
Clc1ccccc1-c1nnc2sc(-c3ccc(Br)o3)nn12	D1 allo mod 2.3 (no result: Htt clearance) | D1 mod confirm 8388 | D1 no dopamine inactive | Isoprot counter inactive
CCOC(=O)c1oc2ccccc2c1NC(=O)c1cccc(OC)c1OC	D1 allo mod 15.7 | D1 mod confirm 20936 | D1 no dopamine inactive | Isoprot counter active
CSc1ccccc1-n1nnnc1SCC(=O)Nc1cc(C)ccc1C	none (no result: SF1 activator, D1 allo mod, M1 agonist, M1 antagonist, RORa activator)
CC1CCCN(c2ncnc3c2cnn3-c2ccc(Cl)cc2)C1 (stereo unspecified)	none (no result: D1 allo mod, Htt clearance)
N#Cc1c(-c2ccccc2)cc(-c2ccco2)c(C#N)c1N	D1 allo mod 2.87 (no result: SF1 activator, RORa activator, Htt clearance) | D1 mod confirm 6724 | Isoprot counter inactive
CSc1nncc(-c2ccc(F)cc2)n1	D1 allo mod 8.2, M1 antagonist 2.6 | D1 mod confirm 8776 | Isoprot counter active
C=CCOC(=O)C1CC=CCC1C(=O)Oc1ccc(F)cc1F (stereo unspecified)	none
Cc1ccc(C2c3c(oc4ccccc4c3=O)C(=O)N2c2nnc(C(C)C)s2)o1 (stereo unspecified)	none (no result: Htt clearance)
Cc1nnc(SCc2cc(=O)[nH]c(N3CCCCC3)n2)s1	none (no result: Htt clearance)
CCN1CCc2c(C#N)c(N3CCCCC3)nc(NCc3ccccc3)c2C1	none (no result: Htt clearance)
COC(=O)c1ccccc1NC(=O)/C=C/c1cc(OC)c(OC)c(OC)c1	none (no result: SF1 activator, D1 allo mod, M1 agonist, M1 antagonist, RORa activator)
CCSc1nc(N2CCOCC2)c2ccccc2n1	D1 allo mod 10 | D1 mod confirm 15840 | Isoprot counter active
CSc1nc2c(c(=O)[nH]c(=O)n2C)n1C/C=C(\C)Cl	D1 allo mod 15 | D1 mod confirm 24712 | D1 no dopamine inactive | Isoprot counter active
COC(=O)c1c(NC(=O)Cc2cccs2)sc(C(=O)N2CCCCC2)c1C	D1 allo mod 7.3 | D1 mod confirm 25076 | D1 no dopamine inactive | Isoprot counter active
CSc1nncc(-c2ccc(F)c(F)c2)n1	D1 allo mod 4.4 | D1 mod confirm 11748 | D1 no dopamine inactive | Isoprot counter inactive
COC(=O)c1sccc1NC(=O)c1c(C)noc1C	none
COCCN1CC(O)=C(c2nc3ccccc3c(=O)[nH]2)C1=N	D1 allo mod 6.8 (no result: Htt clearance) | D1 mod confirm inactive | D1 no dopamine inactive | Isoprot counter inactive
C/C(Cl)=C/Cn1c(SCCN2CCOCC2)nc2c1c(=O)[nH]c(=O)n2C	none
COCCN(C(=O)C1CC1)c1nnc(-c2cccc(C)c2)s1	none (no result: Htt clearance)
CC(=O)c1c(C)nc2ccc(Cl)cn12	none (no result: SF1 activator, D1 allo mod, M1 agonist, M1 antagonist, RORa activator)
COc1cc(-c2nnc3sc(C4CCCCC4)nn23)cc(OC)c1OC	D1 allo mod 7.42 | D1 mod confirm 15992 | D1 no dopamine inactive | Isoprot counter active
Cn1c(NC(=O)c2cc(Cl)ccc2Cl)cc(=O)n(C)c1=O	none
CCSc1nc2c(c(=O)[nH]c(=O)n2C)n1C/C=C(/C)Cl	D1 allo mod 14 (no result: Htt clearance) | D1 mod confirm 19268 | D1 no dopamine inactive | Isoprot counter active
CC(C)C(NC(=O)C1CCCCC1)C(=O)Nc1ccccn1 (stereo unspecified)	none (no result: Htt clearance)
Cc1cc(-n2c(C)cc(C(=O)CSc3nnc4sc5ccccc5n34)c2C)no1	none
CC(C)COc1nc2ccccc2nc1C(C#N)C(=O)NC1CCCCC1 (stereo unspecified)	none (no result: Htt clearance)
